One may read the inhibition as the relative decrease from the control value, in per cent. One may read the CC50 as the concentration giving 50% cytotoxicity. For orientation: pIC50 means the IC50 on a negative log10 scale, so that one unit is a factor of ten.

pIC50: −log10 of the molar value.

This note sets out measurements from ChEMBL document CHEMBL1681787, “Synthesis and anti-HSV-1 activity of new 1,2,3-triazole derivatives” (Bioorg Med Chem, 2011).

Series [1] deals with Human alphaherpesvirus 1. Description: Antiviral activity against Herpes simplex viruses 1 infected in vero cells assessed as inhibition of viral replication at 50 uM after 72 hrs by XTT assay. The class given is functional. The note with it: Human alphaherpesvirus 1, Vero. A digest of the protocol:
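Vero monolayers (10⁴ cells/well) infected with HSV-1 at 100 CCID50/well for 1 h. Inoculum removed, cells washed, medium with 50 µM compound added; acyclovir 50 µM as control. After 72 h XTT/PMS added to measure protection from virus-induced cytopathic effect. Means of triplicate experiments.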
(In general: Tetrazolium dyes change colour on reduction, which living cells bring about.)

A short description of series [2]: Cytotoxicity against african green monkey Vero cells after 72 hrs by XTT assay. The class given is cell-based. The note with it: chlorocebus sabaeus. A digest of the protocol: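 Vero cells (10⁴ cells/well; DMEM, 5% FBS, 37 °C, 5% CO2) exposed to a range of compound concentrations for 72 h. XTT (2.5 mg/mL final) added with PMS 32 µg/mL, 4 h incubation, absorbance read at 492 nm with 620 nm reference. CC50 obtained by linear regression of dose-response curves; acyclovir included.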

Series [3] has as its system Human alphaherpesvirus 1. The series can be described thus: Antiviral activity against 5 MOI Herpes simplex viruses 1 infected in vero cells after 24 hrs by viral plaque number reduction assay. The class given is functional, organism-based. Conditions: Human alphaherpesvirus 1, Vero. A digest of the protocol:
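Vero cells in 6-well plates infected with HSV-1 at MOI 5 for 1 h at 37 °C, then treated with test compounds. After 24 h infected cells lysed, supernatant harvested and titred by plaque assay. IC50 = concentration inhibiting 50% of plaque formation versus untreated controls. Acyclovir positive control. Triplicate independent experiments.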

A short description of series [4]: Selectivity index, ratio of CC50 for african green monkey vero cells to IC50 for Herpes simplex viruses 1. In kind it is functional. A digest of the protocol:
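Selectivity index computed as CC50 (XTT assay in Vero cells, 72 h) divided by IC50 (plaque number reduction against HSV-1 in Vero cells).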

Regarding `Cc1c(C(=O)NNS(=O)(=O)c2ccccc2)nnn1Nc1ccccc1`, in the series with Human alphaherpesvirus 1 [1], the inhibition at 50 µM stood at 79%. In series [2], the CC50 at 72 h is 1510 µM. This compound also had a pIC50 in the series with Human alphaherpesvirus 1 [3] of 4.72. Besides, the “Ratio CC50/IC50” value in series [4] is 80.
With `Cc1ccc(S(=O)(=O)NNC(=O)c2nnn(Nc3ccccc3)c2C)cc1`, the inhibition at 50 µM in the series with Human alphaherpesvirus 1 [1] came to 37%.
Turning to `COc1ccc(S(=O)(=O)NNC(=O)c2nnn(Nc3ccccc3)c2C)cc1`, in the series on Human alphaherpesvirus 1 [1], the inhibition at 50 µM was determined as 54%.
Turning to `Cc1ccc(S(=O)(=O)NNC(=O)c2nnn(Nc3ccc(F)cc3)c2C)cc1`, the inhibition at 50 µM in the series with Human alphaherpesvirus 1 [1] was determined as 88%. The half-maximal cytotoxic concentration (CC50) at 72 h in series [2] was 1270 µM. Also, the pIC50 in the series with Human alphaherpesvirus 1 [3] was 5.89. In addition, the “Ratio CC50/IC50” value in series [4] stood at 974.
As to `Cc1c(C(=O)NNS(=O)(=O)c2ccccc2)nnn1Nc1ccc(Cl)cc1`, the inhibition at 50 µM with Human alphaherpesvirus 1 [1] was 57%.
As for `Cc1c(C(=O)NNS(=O)(=O)c2ccccc2)nnn1Nc1ccc(Br)cc1`, in the series on Human alphaherpesvirus 1 [1], the inhibition at 50 µM was found to be 31%.
On the same count and under the same terms, in the case of `Cc1ccc(S(=O)(=O)NNC(=O)c2nnn(Nc3ccc(Br)cc3)c2C)cc1` it was 69%.
For `COc1ccc(S(=O)(=O)NNC(=O)c2nnn(Nc3ccc(Br)cc3)c2C)cc1`, the inhibition at 50 µM in the series with Human alphaherpesvirus 1 [1] was 77%. The midpoint of cytotoxicity in series [2], the CC50 at 72 h, lay at 971 µM. This compound showed a pIC50 in the series on Human alphaherpesvirus 1 [3] of 4.43. The “Ratio CC50/IC50” value in series [4] worked out at 26.
Turning to `Cc1c(C(=O)NNS(=O)(=O)c2ccccc2)nnn1Nc1cc(Cl)ccc1Cl`, in the series with Human alphaherpesvirus 1 [1], the inhibition at 50 µM worked out at 71%. The compound also registered a 50% cytotoxic concentration (CC50) at 72 h in series [2] of 1170 µM. In the series with Human alphaherpesvirus 1 [3], the pIC50 was 5.90. In addition, the “Ratio CC50/IC50” value in series [4] was found to be 932.
On to `Nc1nc2c(ncn2COCCO)c(=O)[nH]1` [ACYCLOVIR], for which the inhibition at 50 µM in the series with Human alphaherpesvirus 1 [1] turned out to be 95%. In addition, the CC50 at 72 h in series [2] was 860 µM. Moreover, the pIC50 in the series on Human alphaherpesvirus 1 [3] is 6.00. In addition, the “Ratio CC50/IC50” value in series [4] came to 869.
